The source made the active and inactive calls. The rule behind the calls is not given here.
Key:
[1] = system: A549; assay: Growth inhibition of human A549 cells after 48 hrs by sulforhodamine B assay; format: functional; conditions: A549, 48 h
[2] = system: A549; assay: Anticlonogenic activity against human A549 cells assessed as inhibition of colony formation of cells treated at 0.2 uM with test compound after cell plating and every 3 days thereafter and measured on day 9 after colonies formed by SRB assay; format: functional
How it was run: (§1)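 A549 cells plated at 200 cells/well, incubated overnight, then exposed to compound or DMSO vehicle; medium and compound renewed every 3 days. On day 9, colonies fixed with 10% TCA for 30 min at 4°C, water-washed, SRB-stained and rinsed with 1% acetic acid. Plates scanned, colonies counted and normalized to DMSO control.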

[3] = (§2) Inhibition of TNF-alpha-induced NFkappaB nuclear translocation in human A549 cells preincubated for 30 mins before TNFalpha challenge and measured 30 post TNFalpha challenge by fluorescence method; format: cell-based
[4] = target: T1, Inhibitor of NF-kappa-B kinase (IKK) (Homo sapiens, UniProt O14920+O15111+Q9Y6K9); assay: Inhibition of IKK in human A549 cells assessed as inhibition of TNF-alpha-induced IkappaB phosphorylation preincubated for 30 mins before TNFalpha challenge; format: cell-based
T1 sequence (O15111 whole entry, one chain of several): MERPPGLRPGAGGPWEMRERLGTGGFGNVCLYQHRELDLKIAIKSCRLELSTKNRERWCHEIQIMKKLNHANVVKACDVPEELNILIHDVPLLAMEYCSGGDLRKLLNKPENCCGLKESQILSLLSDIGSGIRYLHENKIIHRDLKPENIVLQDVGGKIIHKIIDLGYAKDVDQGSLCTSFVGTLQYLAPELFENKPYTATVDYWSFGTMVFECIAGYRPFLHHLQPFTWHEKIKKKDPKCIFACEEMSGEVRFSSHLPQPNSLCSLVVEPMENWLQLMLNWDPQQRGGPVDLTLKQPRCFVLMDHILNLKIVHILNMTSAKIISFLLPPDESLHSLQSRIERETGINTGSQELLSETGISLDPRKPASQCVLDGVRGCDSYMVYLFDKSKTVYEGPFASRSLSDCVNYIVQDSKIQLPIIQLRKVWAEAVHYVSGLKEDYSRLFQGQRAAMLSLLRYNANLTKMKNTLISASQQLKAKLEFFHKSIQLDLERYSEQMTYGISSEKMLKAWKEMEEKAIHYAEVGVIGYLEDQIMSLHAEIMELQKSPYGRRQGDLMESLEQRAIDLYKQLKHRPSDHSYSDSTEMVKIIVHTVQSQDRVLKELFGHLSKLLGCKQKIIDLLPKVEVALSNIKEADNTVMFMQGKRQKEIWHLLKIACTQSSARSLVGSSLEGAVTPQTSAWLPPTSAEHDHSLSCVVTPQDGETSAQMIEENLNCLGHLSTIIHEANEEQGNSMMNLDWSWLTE
T1 sequence (Q9Y6K9 whole entry, one chain of several): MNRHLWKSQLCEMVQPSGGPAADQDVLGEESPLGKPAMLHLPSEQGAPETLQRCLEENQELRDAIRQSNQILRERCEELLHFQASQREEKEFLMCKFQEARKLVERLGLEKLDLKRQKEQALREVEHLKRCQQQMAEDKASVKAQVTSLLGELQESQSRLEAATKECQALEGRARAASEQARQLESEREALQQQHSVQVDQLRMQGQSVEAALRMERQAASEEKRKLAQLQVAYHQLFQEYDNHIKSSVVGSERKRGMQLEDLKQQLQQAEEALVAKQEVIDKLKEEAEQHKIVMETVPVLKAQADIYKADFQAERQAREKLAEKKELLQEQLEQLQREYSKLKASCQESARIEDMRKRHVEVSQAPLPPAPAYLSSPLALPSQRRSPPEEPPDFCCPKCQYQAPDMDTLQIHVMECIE
How it was run: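 A549 cells pretreated 30 min with compounds before TNFα (10 ng/ml). Whole-cell NP-40 lysates prepared 7 min after TNFα, run on 12.5% SDS-PAGE and Western blotted with anti-pS32 IκB antibody. Membrane then stripped and reprobed for total IκB.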

[5] = Growth inhibition of human NCI-H1944 cells after 72 hrs by alamar blue method; format: functional; conditions: NCI-H1944, 72 h
How it was run: (§3)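 Cells kept in RPMI with 10% FBS and penicillin/streptomycin at 37°C, 5% CO2. Plated in 384-well format, dosed the next day, then incubated 72 hr before Alamar Blue read-out. GI50 is the concentration lowering viability by 50% versus solvent-vehicle control cells at the end of incubation.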

[6] = target: T2, Inhibitor of nuclear factor kappa-B kinase subunit beta (Homo sapiens) (UniProt O14920); assay: Inhibition of recombinant IKK-beta assessed as inhibition of incorporation of [gamma32P] to GST-IkappaBalpha after 30 mins by scintillation counting
T2 sequence (whole entry): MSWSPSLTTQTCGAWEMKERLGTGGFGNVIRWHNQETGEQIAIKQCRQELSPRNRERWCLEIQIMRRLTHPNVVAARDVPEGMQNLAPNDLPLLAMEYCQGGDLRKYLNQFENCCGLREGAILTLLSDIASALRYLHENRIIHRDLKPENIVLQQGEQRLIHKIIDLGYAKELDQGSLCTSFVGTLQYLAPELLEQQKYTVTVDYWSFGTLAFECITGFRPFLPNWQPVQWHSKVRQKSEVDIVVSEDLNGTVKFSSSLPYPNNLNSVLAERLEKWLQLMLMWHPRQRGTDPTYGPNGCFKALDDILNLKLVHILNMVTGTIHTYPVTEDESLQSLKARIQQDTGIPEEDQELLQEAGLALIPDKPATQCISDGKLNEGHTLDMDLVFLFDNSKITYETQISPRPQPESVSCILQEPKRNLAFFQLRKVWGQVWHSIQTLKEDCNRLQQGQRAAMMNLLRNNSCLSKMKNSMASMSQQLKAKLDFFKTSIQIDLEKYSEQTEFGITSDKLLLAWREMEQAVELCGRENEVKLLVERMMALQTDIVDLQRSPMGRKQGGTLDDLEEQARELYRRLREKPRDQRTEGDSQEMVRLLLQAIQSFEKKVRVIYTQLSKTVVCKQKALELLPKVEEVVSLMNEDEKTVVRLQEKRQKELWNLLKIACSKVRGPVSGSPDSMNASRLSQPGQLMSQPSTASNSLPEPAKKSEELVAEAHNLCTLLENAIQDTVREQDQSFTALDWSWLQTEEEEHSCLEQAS
How it was run: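 Activated recombinant IKKβ (40 ng) preincubated with compounds 30 min at room temperature in MOPS buffer pH 7.0. Reaction started with Mg-ATP mix (100 μM ATP, 15 mM MgCl2), 5 μg GST-IκBα and 0.5 μCi [γ-32P]ATP in 25 μl, run 30 min at 30°C. Stopped by boiling in SDS buffer, resolved by 12.5% SDS-PAGE, autoradiographed. Excised bands quantified by scintillation counting.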

[7] = target: T1, Inhibitor of NF-kappa-B kinase (IKK); assay: Inhibition of IKK in human A549 cells assessed as inhibition of TNF-alpha-induced IkappaB degradation at 0.5 to 25 uM preincubated for 4 hrs before TNFalpha challenge measured after 20 mins by Western blot analysis; format: cell-based
How it was run: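 A549 cells pretreated with compounds at indicated doses, then TNFα (10 ng/ml) added for a further 20 min. Cells lysed in NP-40 buffer (1.0% NP-40, 10 mM Hepes pH 7.4, 150 mM NaCl, phosphatase and protease inhibitors). Equal lysate volumes run on 12.5% SDS-PAGE, transferred to nitrocellulose, milk-blocked, and total IκB detected by Western blot.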

[8] = system: NCI-H157; assay: Growth inhibition of human NCI-H157 cells after 72 hrs by alamar blue method; format: functional; conditions: NCI-H157, 72 h; how it was run: as §3
[9] = system: NCI-H460; assay: Growth inhibition of human H460 cells after 72 hrs by alamar blue method; format: functional; conditions: NCI-H460, 72 h; how it was run: as §3
[10] = system: A549; assay: Growth inhibition of human A549 cells after 72 hrs by alamar blue method; format: functional; conditions: A549, 72 h; how it was run: as §3
[11] = system: A549; assay: as §2; format: cell-based
[12] = system: A549; assay: Anticlonogenic activity against human A549 cells assessed as inhibition of colony formation of cells treated at 4 uM with test compound after cell plating and every 3 days thereafter and measured on day 9 after colonies formed by SRB assay; format: functional, cell-based; how it was run: as §1
[13] = system: A549; assay: Anticlonogenic activity against human A549 cells assessed as inhibition of colony formation of cells treated at 0.4 uM with test compound after cell plating and every 3 days thereafter and measured on day 9 after colonies formed by SRB assay; format: functional; how it was run: as §1

SMILES	GI50 [1] [nM]	IC50 [3] [nM]	other results
COc1cc(C=C(C(=O)/C=C/c2ccc(OC)c(OC)c2)C(=O)/C=C/c2ccc(OC)c(OC)c2)ccc1O	530	1000	inhibition at 0.2 µM [2]: 50%; IC50 [4]: 2800 nM; GI50 [5]: 70 nM; inhibition [6]: Dose-dependent effect; inhibition [7]: Active; GI50 [8]: 160 nM; GI50 [9]: 130 nM; GI50 [10]: 720 nM
COc1cc(C=C(C(=O)/C=C/c2ccc(O)c(OC)c2)C(=O)/C=C/c2ccc(O)c(OC)c2)ccc1O	2000	1000	
CCc1ccc(C=C(C(=O)/C=C/c2ccc(OC)c(OC)c2)C(=O)/C=C/c2ccc(OC)c(OC)c2)cc1	630	4900	
COc1ccc(/C=C/C(=O)C(=Cc2ccc(O)cc2)C(=O)/C=C/c2ccc(OC)c(OC)c2)cc1OC	420	1400	
COc1ccc(/C=C/C(=O)C(=Cc2ccc(N(C)C)cc2)C(=O)/C=C/c2ccc(OC)c(OC)c2)cc1OC	2620	> 40000	
Cc1ccc(/C=C/C(=O)/C=C(O)/C=C/c2ccc(C)o2)o1	> 25000	8500	
COc1ccc(/C=C/C(=O)/C=C(O)/C=C/c2ccc(OC)c(OC)c2)cc1OC [DIMETHYLCURCUMIN]	5800	> 40000	
COc1cc(/C=C/C(=O)C(=Cc2cccc(F)c2)C(=O)/C=C/c2ccc(O)c(OC)c2)ccc1O	360	1400	
COc1ccc(/C=C/C(=O)C(=Cc2ccc(F)cc2)C(=O)/C=C/c2ccc(OC)c(OC)c2)cc1OC	550	1100	inhibition at 0.2 µM [2]: 50%; inhibition [11]: Dose-dependent effect; IC50 [4]: 2200 nM; GI50 [5]: 280 nM; inhibition [6]: Dose-dependent effect; inhibition [7]: Active; GI50 [8]: 280 nM; GI50 [9]: 270 nM; GI50 [10]: 700 nM
COc1cc(/C=C/C(=O)CC(=O)/C=C/c2ccc(O)c(OC)c2)ccc1O [CURCUMIN]	15200	9500	GI50 [5]: 16200 nM; Activity [12]: Active; GI50 [8]: 19200 nM; GI50 [9]: 12100 nM; GI50 [10]: 9440 nM
COc1ccc(/C=C/C(=O)C(=Cc2cccc(F)c2)C(=O)/C=C/c2ccc(OC)c(OC)c2)cc1OC	580	1300	
COc1cc(/C=C/C(=O)C(=Cc2ccc(OC)c(OC)c2)C(=O)/C=C/c2ccc(O)c(OC)c2)ccc1O	430	> 40000	
COc1cc(/C=C/C(=O)C(=Cc2cccc(OC)c2OC)C(=O)/C=C/c2ccc(O)c(OC)c2)ccc1O	420	1700	IC50 [4]: 5000 nM; inhibition at 0.4 µM [13]: 50%; GI50 [5]: 330 nM; inhibition [6]: Dose-dependent effect; inhibition [7]: Active; GI50 [8]: 530 nM; GI50 [9]: 300 nM; GI50 [10]: 930 nM
O=C(/C=C(O)/C=C/c1ccco1)/C=C/c1ccco1	> 25000	> 40000	
COc1cc(/C=C/C(=O)/C(=C/c2cc(OC)c(OC)c(OC)c2)C(C)=O)cc(OC)c1OC	530	4800	
COc1ccc(/C=C/C(=O)C(=Cc2cc(OC)c(OC)c(OC)c2)C(=O)/C=C/c2ccc(OC)c(OC)c2)cc1OC	230	1800	
COc1ccc(/C=C/C(=O)C(=Cc2cc(OC)c(OC)c(OC)c2)C(=O)/C=C/c2ccc(OC)cc2)cc1	1120	3800	
COc1ccc(/C=C/C(=O)C(=CO)C(=O)/C=C/c2ccc(OC)c(OC)c2)cc1OC	> 25000	> 40000	
CCc1ccc(C=C(C(=O)/C=C/c2ccc(O)c(OC)c2)C(=O)/C=C/c2ccc(O)c(OC)c2)cc1	550	1800	

SMILES	GI50 [1] [nM]	IC50 [3] [nM]	other results
COc1cc(/C=C/C(=O)C(=Cc2ccc(F)cc2)C(=O)/C=C/c2ccc(O)c(OC)c2)ccc1O	780	2700	
COc1ccc(OC)c(C=C(C(=O)/C=C/c2ccc(OC)c(OC)c2)C(=O)/C=C/c2ccc(OC)c(OC)c2)c1	530	1500	
COc1ccc(C=C(C(=O)/C=C/c2ccc(O)c(OC)c2)C(=O)/C=C/c2ccc(O)c(OC)c2)c(OC)c1	690	1000	
COc1ccc(/C=C/C(=O)/C=C/c2cc(OC)c(OC)c(OC)c2)cc1OC	1210	9000	
COc1ccc(C=C(C(=O)/C=C/c2ccc(OC)c(OC)c2)C(=O)/C=C/c2ccc(OC)c(OC)c2)cc1OC	310	1500	
COc1ccc(OC)c(C=C(C(=O)/C=C/c2ccc(O)c(OC)c2)C(=O)/C=C/c2ccc(O)c(OC)c2)c1	670	1400	
COc1cc(/C=C/C(=O)C(=CO)C(=O)/C=C/c2ccc(OC(C)=O)c(OC)c2)ccc1OC(C)=O	> 25000	39300	
COc1cc(/C=C/C(=O)/C=C/c2cc(OC)c(OC)c(OC)c2)cc(OC)c1OC	550	7900	
COc1ccc(/C=C/C(=O)/C=C(O)/C=C/c2ccc(OC)cc2)cc1	> 25000	> 40000	
COc1ccc(/C=C/C(=O)C(=CO)C(=O)/C=C/c2ccc(OC)cc2)cc1	> 25000	> 40000	
COc1ccc(/C=C/C(=O)C(=Cc2ccc(O)c(OC)c2)C(=O)/C=C/c2ccc(OC)cc2)cc1	1640	3000	
COc1ccc(/C=C/C(=O)C(=Cc2ccc(C)o2)C(=O)/C=C/c2ccc(OC)c(OC)c2)cc1OC	1310	2800	
COc1ccc(/C=C/C(=O)C(=Cc2ccc(OC)c(OC)c2)C(=O)/C=C/c2ccc(OC)cc2)cc1	930	3300	
COc1ccc(/C=C/C(=O)C(=Cc2cccc(OC)c2OC)C(=O)/C=C/c2ccc(OC)c(OC)c2)cc1OC	670	1500	
COc1ccc(C=C(C(=O)/C=C/c2cc(OC)c(OC)c(OC)c2)C(=O)/C=C/c2cc(OC)c(OC)c(OC)c2)cc1OC	370	1000	
COc1cc(/C=C/C(=O)/C=C/c2sccc2C)cc(OC)c1OC	9310	24300	
COc1ccc(C=C(C(=O)/C=C/c2ccc(OC)c(OC)c2)C(=O)/C=C/c2ccc(OC)c(OC)c2)c(OC)c1	650	1700	
COc1cccc(C=C(C(=O)/C=C/c2ccc(O)c(OC)c2)C(=O)/C=C/c2ccc(O)c(OC)c2)c1	640	1300	

From ChEMBL document CHEMBL1799938, “Synthesis and identification of new 4-arylidene curcumin analogues as potential anticancer agents targeting nuclear factor-κB signaling pathway” (J Med Chem, 2010)
